Consider six molecules from article PMC6198128 (Redox Biology, 2018).

The subject of test [1] is HL-60 cells. The test is described as follows: Internucleosomal DNA fragmentation and cell cycle distribution. It counts as cell-based, human. In a few lines:
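After 24 or 48 h treatment, HL-60 cells were permeabilized and stained with propidium iodide, and DNA content was measured by flow cytometry. 10^4 events were recorded per sample with debris excluded. Sub-G0/G1 was taken as internucleosomal DNA fragmentation, alongside G0/G1, S and G2/M fractions. Doxorubicin and oxaliplatin were positive controls; ANOVA with Student–Newman–Keuls test.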

A further test relates to calf thymus DNA (ctDNA). Nature of the test: DNA intercalation assay. The note with it: cell-free, 15 µg/mL ctDNA, 1.5 µM ethidium bromide; complex 5, 10 and 20 µM; doxorubicin 10 µM. It is filed as binding. The method in brief:
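Ethidium bromide displacement from calf thymus DNA in saline: 15 µg/mL ctDNA, 1.5 µM ethidium bromide, test compound at 5, 10 and 20 µM. Vehicle (0.1% DMSO) was the negative control and doxorubicin (10 µM) the positive control. Fluorescence was read at excitation 320 nm and emission 600 nm. Lower fluorescence was taken as intercalation.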

For test [2], the system named is HL-60 cells. It is filed as cell-based, human.
Test [3] deals with HL-60 cells. The test is described as follows: Morphological analysis. The note with it: 24 and 48 h, DOX 2 µM, OXA 2.5 µM; for cell morphology: HL-60, May-Grunwald-Giemsa; for forward light scatter (FSC) / side scatter (SCC): HL-60, flow cytometry. It is filed as cell-based, human. The method in brief:
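HL-60 cells were treated for 24 and 48 h, then stained with May-Grunwald-Giemsa and examined by light microscopy. In parallel, forward and side light scatter were quantified by flow cytometry, recording 10^4 events per sample with debris excluded. Vehicle was the negative control, with doxorubicin and oxaliplatin as positive controls.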
A general note: In flow cytometry, cells or beads pass a laser one at a time.

Test [4] concerns HCT116 (human colon carcinoma). Nature of the test: Alamar blue cytotoxicity assay, HCT116. It is filed as cell-based. The note with it: read-out: IC50 in µM. On the technique in general: The colour change of resazurin is a common sign of viable cells or microbes.
Test [5] relates to K-562 (human chronic myelogenous leukemia). Nature of the test: Alamar blue cytotoxicity assay, K-562. It counts as cell-based. The note with it: read-out: IC50 in µM.
The subject of test [6] is HepG2 (human hepatocellular carcinoma). The test is described as follows: Alamar blue cytotoxicity assay, HepG2. The note with it: read-out: IC50 in µM. It counts as cell-based.
For test [7], the system named is SCC-9 (human oral squamous cell carcinoma). Nature of the test: Alamar blue cytotoxicity assay, SCC-9. It counts as cell-based. The note with it: Homo sapiens, SCC-9, 72 h, read-out: IC50 in µM.
For test [8], the system named is HL-60 (human promyelocytic leukemia). Nature of the test: Alamar blue cytotoxicity assay, HL-60. It counts as cell-based. The note with it: read-out: IC50 in µM.
The test system of test [9] is MCF-7 (human breast carcinoma). Nature of the test: Alamar blue cytotoxicity assay, MCF-7. It counts as cell-based. The note with it: read-out: IC50 in µM.
In test [10] the test system is PBMC (human peripheral blood mononuclear cells). Nature of the test: Alamar blue cytotoxicity assay, PBMC. It counts as cell-based. The note with it: 72 h, read-out: IC50 in µM.
Test [11] concerns HL-60 cells. It is filed as cell-based, human. The note with it: for apoptotic cells (annexin V-FITC/PI): HL-60, 24 and 48 h, p < 0.05, DOX 2 µM, OXA 2.5 µM; for effect of pretreatment on complex-induced apoptosis: HL-60, 2 h pretreatment (5 mM NAC or 5 µM inhibitor), then 4 µM complex for 48 h.
For test [12], the system named is MRC-5 (human lung fibroblast). The test is described as follows: Alamar blue cytotoxicity assay, MRC-5. It counts as cell-based. The note with it: read-out: IC50 in µM.
Test [13] concerns HL-60 cells. The test is described as follows: Mitochondrial transmembrane potential. It is filed as cell-based, human. The note with it: HL-60, rhodamine 123, 24 h, p < 0.05; DOX 2 µM, OXA 2.5 µM. The method in brief:
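HL-60 cells were grown in RPMI-1640 with 10% FBS, 2 mM L-glutamine and 50 µg/mL gentamycin at 37 °C, 5% CO2. After treatment, cells were loaded with rhodamine 123 (5 µg/mL) for 15 min at 37 °C in the dark and washed in saline.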

For test [14], the system named is HSC-3 (human oral squamous cell carcinoma). Nature of the test: Alamar blue cytotoxicity assay, HSC-3. It counts as cell-based. The note with it: read-out: IC50 in µM.
The subject of the next test is B16-F10 (mouse melanoma). The test is described as follows: Alamar blue cytotoxicity assay, B16-F10. It counts as cell-based. The note with it: read-out: IC50 in µM.
A further test has as its system caspase-3 in HL-60 cells. Nature of the test: Caspase-3 colorimetric activation assay. The note with it: HL-60, DEVD-pNA substrate, 48 h, p < 0.05; DOX 2 µM. It is filed as cell-based, human. The method in brief: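 HL-60 cells were treated with test compound and lysed, and caspase-3 activity was read with a colorimetric kit using DEVD-pNA substrate, with absorbance at 405 nm. Total protein was measured by Bradford, and activity was expressed as specific activity per 10 mg protein. Data are mean ± S.E.M., with ANOVA and Student–Newman–Keuls test (p < 0.05) against vehicle.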

The test system of test [15] is non-cancer cells (MRC-5 and PBMC). Nature of the test: Alamar blue cytotoxicity assay, non-cancer cells. The note with it: not cytotoxic at the concentrations tested, 72 h. It counts as cell-based, human. In a few lines:
(§1)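 Human and mouse cell lines plus primary human PBMC (donor informed consent) grown in RPMI-1640 with 10% FBS, 2 mM L-glutamine and 50 μg/mL gentamycin at 37 °C, 5% CO2. Cells were mycoplasma-checked and >90% trypan-blue viable at start. Vehicle served as negative control; doxorubicin, oxaliplatin and piplartine were positive controls. Effect was taken as % of control absorbance, with IC50 and 95% CI from nonlinear regression.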

For test [16], the system named is eight cancer cell lines (HL-60, K-562, HCT116, MCF-7, HepG2, HSC-3, SCC-9 and B16-F10). The test is described as follows: Alamar blue cytotoxicity assay, panel of cancer cell lines. The note with it: not cytotoxic at the concentrations tested, 72 h. It counts as cell-based. In a few lines: as §1
Setting [17] is: HL-60, 2 µM, 24 h of incubation.
[18] abbreviates: HL-60, 2 µM, 48 h of incubation.
Where [19] appears, read: HL-60, 2.5 µM, 24 h of incubation.
Setting [20] is: HL-60, 2.5 µM, 48 h of incubation.

pIC50: −log10 of the molar value. Several values for one entry are separate records, joined by “and”; a condition that tells them apart may be missing. Identical values can stand only once. Like-named read-outs stand apart in the source and are kept apart here. A value given as a limit tells only on which side of the number the result lay.

The IC50 is the concentration needed to halve the response being measured. With `COc1cccc2c1C(=O)c1c(O)c3c(c(O)c1C2=O)C[C@@](O)(C(=O)CO)C[C@@H]3O[C@H]1C[C@H](N)[C@H](O)[C@H](C)O1` [DOX, Doxorubicin], the “DNA content (%) G0/G1” value in the test with HL-60 cells [1] (setting [17]) stood at 19.9 ± 2.5 %; in the test with HL-60 cells [1] (setting [18]) it was 21.9 ± 3.0 %. For the same molecule, the “DNA content (%) G2/M” value with HL-60 cells [1] (setting [17]) came to 8.9 ± 1.5%; with HL-60 cells [1] (setting [18]), 3.8 ± 0.9 %. The “DNA content (%) S” value came out at 6.6 ± 1.6 % in the test on HL-60 cells [1] (setting [17]) and 6.5 ± 0.6 % with HL-60 cells [1] (setting [18]). The “DNA content (%) Sub-G0/G1” value in the test on HL-60 cells [1] (setting [17]) came to 57.2 ± 2.5 %; with HL-60 cells [1] (setting [18]), 65.5 ± 2.8 %. Further, in the test with calf thymus DNA (ctDNA), the “ethidium bromide fluorescence (displacement from ctDNA)” value is recorded as “reduced the fluorescence intensity of ethidium bromide”. Moreover, the “reduction of the number of viable cells” value with HL-60 cells [2] was 57.1% and 87.9%. Also, in the test with HL-60 cells [3], the cell morphology result was “cell shrinkage, chromatin condensation and nuclear fragmentation”. The “forward light scatter (FSC)” value in the test on HL-60 cells [3] is listed as “decrease in FSC”. Moreover, the “side scatter (SCC)” value with HL-60 cells [3] is recorded as “transient increase in SCC”. Also, the half-inhibitory concentration (IC50) in [4] (Homo sapiens, HCT-116, 72 h) was 0.1 µM; in [5] (Homo sapiens, K562, 72 h), 0.3 µM; in [6] (Homo sapiens, HepG2, 72 h), 0.1 µM; in test [7] it was 0.5 µM; in [8] (Homo sapiens, HL-60, 72 h) it was 0.3 µM; in [9] (Homo sapiens, MCF7, 72 h) it was 1.1 µM. Also, the IC50 in test [10] (Homo sapiens, PBMC) stood at 5.1 µM; in [12] (Homo sapiens, MRC5, 72 h), 1.5 µM; in test [14] (Homo sapiens, HSC-3, 72 h), 0.3 µM; with B16-F10 (mouse melanoma) (Mus musculus, B16-F10, 72 h) it was 0.1 µM. Further, the “apoptotic cells (annexin V-FITC/PI)” value with HL-60 cells [11] was “increase in apoptotic cells”. The mitochondrial transmembrane potential result in the test with HL-60 cells [13] is given as “reduced the mitochondrial transmembrane potential”. Moreover, the caspase-3 activation result with caspase-3 in HL-60 cells was “caused caspase-3 activation”.
Consider `O=C1[O][Pt]2([NH][C@@H]3CCCC[C@H]3[NH]2)[O]C1=O` [OXA, oxaliplatin], for which the “DNA content (%) G0/G1” value in the test with HL-60 cells [1] (setting [19]) is 29.1 ± 2.4 %; in the test on HL-60 cells [1] (setting [20]), 42.9 ± 2.8%. The “DNA content (%) G2/M” value was determined as 28.1 ± 2.6 % in the test with HL-60 cells [1] (setting [19]) and 23.4 ± 2.6 % in the test on HL-60 cells [1] (setting [20]). In addition, the “DNA content (%) S” value in the test with HL-60 cells [1] (setting [19]) is listed as 12.6 ± 2.5%; in the test with HL-60 cells [1] (setting [20]) it was 13.2 ± 0.8%. Besides, the results for the “DNA content (%) Sub-G0/G1” value with HL-60 cells [1] (setting [19]) and with HL-60 cells [1] (setting [20]) were 20.7 ± 2.9 % and 24.8 ± 1.9 %, respectively. The cell cycle effect result in the test with HL-60 cells [1] (HL-60, 2.5 µM, p < 0.05) is “cell cycle arrest at the phase G2/M”. In addition, the “reduction of the number of viable cells” value in the test with HL-60 cells [2] is 35.6% and 67.7%. In the test on HL-60 cells [3], the cell morphology entry was “cell shrinkage, chromatin condensation and nuclear fragmentation”. Also, the “forward light scatter (FSC)” value in the test on HL-60 cells [3] was “decrease in FSC”. Moreover, the “side scatter (SCC)” value in the test with HL-60 cells [3] is “transient increase in SCC”. For the same molecule, the IC50 was found to be 4.1 µM in test [4] (HCT116, alamar blue, 72 h); 1 µM in [5] (K-562, alamar blue, 72 h); 2.2 µM in test [6] (HepG2, alamar blue, 72 h); 0.6 µM in test [8] (HL-60, alamar blue, 72 h); 5.7 µM in [9] (MCF-7, alamar blue, 72 h); 9.4 µM in test [10] (PBMC non-cancer cells, alamar blue). For the same molecule, the IC50 in test [12] (MRC-5 non-cancer cells, alamar blue, 72 h) came to 1.3 µM; in test [14] (HSC-3, alamar blue, 72 h) it was 3.1 µM; with B16-F10 (mouse melanoma) (B16-F10, alamar blue, 72 h), 2.2 µM. Further, the “apoptotic cells (annexin V-FITC/PI)” value in the test on HL-60 cells [11] is on record as “increase in apoptotic cells”. The mitochondrial transmembrane potential result in the test on HL-60 cells [13] is given as “reduced the mitochondrial transmembrane potential”.
As to `O=[N+]([O-])c1ccc(-c2nc(-c3ccncc3)c(-c3ccc(F)cc3)[nH]2)cc1` [PD 169316], the “effect of pretreatment on complex-induced apoptosis” value in the test with HL-60 cells [11] was “reduced the complex-induced apoptosis”.
`COc1cc(/C=C/C(=O)N2CCC=CC2=O)cc(OC)c1OC` [PIP, Piplartine]: the IC50 in test [4] (Homo sapiens, HCT-116, 72 h) came to 5.4 µM; in test [5] (Homo sapiens, K562, 72 h) it was 18.6 µM; in test [6] (Homo sapiens, HepG2, 72 h), 6.3 µM; in test [7], 16.5 µM; in [8] (Homo sapiens, HL-60, 72 h) it was 14.1 µM; in [9] (Homo sapiens, MCF7, 72 h), 10.3 µM. Moreover, the IC50 in [10] (Homo sapiens, PBMC) worked out at 34.2 µM; in [12] (Homo sapiens, MRC5, 72 h), 17.3 µM; in test [14] (Homo sapiens, HSC-3, 72 h), 14.1 µM; in the test with B16-F10 (mouse melanoma) (Mus musculus, B16-F10, 72 h) it was 10.6 µM.
Take `N#CC(=C(/N)Sc1ccccc1N)/C(C#N)=C(/N)Sc1ccccc1N` [U-0126]: the “effect of pretreatment on complex-induced apoptosis” value in the test on HL-60 cells [11] is reported as “reduced the complex-induced apoptosis”.
As usually defined, the pIC50 is −log10 of the IC50, conventionally taken in molar units. `[Cl][Pt][Cl].c1ccc(P(c2ccccc2)c2ccccc2)cc1.c1ccc(P(c2ccccc2)c2ccccc2)cc1` [cis-[PtCl2(PPh3)2]]: the negative logarithm of the IC50 (pIC50) in [15] and in [16] was less than 4.50 throughout.
